Data published in ChEMBL document CHEMBL3525967, “In vitro glucuronidation of the antibacterial triclocarban and its oxidative metabolites” (Drug Metab Dispos, 2012).

How the values were obtained:
Liver microsome = assay: Intrinsic clearance in Sprague-Dawley rat liver microsomes after 30 mins by LC-ESI-MS analysis; type: ADME; conditions: 0.5 h
Method in brief: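 2'-OH-TCC at 0.2, 0.5, 1, 2, 3, 5, 10 and 50 µM incubated with liver microsomes (alamethicin, MgCl2, saccharolactone, UDPGA; 37 °C), sampled at 5, 10, 15 and 30 min. Samples ≥5 µM diluted 1:9 in ACN; LC-ESI-MS. KM and vmax fitted from rate vs concentration; intrinsic clearance derived from these; mean and SD of three.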

[1] = target: T1, UDP-glucuronosyltransferase 2B15 (Homo sapiens, UniProt P54855); assay: Drug metabolism assessed as human UGT2B15-mediated N'-glucuronide-triclocarban formation expressed in baculovirus infected insect sf9 cells incubated for 5 mins prior to UDPGA addition measured after 5 to 30 mins by LC-UV analysis; type: ADME
T1 sequence (P54855 whole entry): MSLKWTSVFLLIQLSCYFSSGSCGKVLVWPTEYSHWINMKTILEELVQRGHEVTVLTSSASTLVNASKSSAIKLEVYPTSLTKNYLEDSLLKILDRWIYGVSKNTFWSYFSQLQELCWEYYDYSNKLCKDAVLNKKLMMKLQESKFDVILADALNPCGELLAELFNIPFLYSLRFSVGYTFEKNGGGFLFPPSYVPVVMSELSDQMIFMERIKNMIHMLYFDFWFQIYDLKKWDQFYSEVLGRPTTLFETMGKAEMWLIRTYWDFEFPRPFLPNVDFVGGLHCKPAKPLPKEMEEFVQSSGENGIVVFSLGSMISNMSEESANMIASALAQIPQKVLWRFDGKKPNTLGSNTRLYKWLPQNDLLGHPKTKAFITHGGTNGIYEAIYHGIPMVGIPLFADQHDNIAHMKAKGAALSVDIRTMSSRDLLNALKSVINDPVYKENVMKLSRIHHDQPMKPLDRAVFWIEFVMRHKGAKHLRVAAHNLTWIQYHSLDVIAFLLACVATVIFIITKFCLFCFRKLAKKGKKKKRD
Method in brief: (§1)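 Microsomes or UGT Supersomes (5 µg protein) were held 15 min on ice with alamethicin in 100 mM potassium phosphate pH 7.4. TCC was added at 10 µM (2% DMSO) with 10 mM MgCl2 and 10 mM saccharolactone, pre-warmed 5 min at 37 °C, then started with UDPGA. Samples at 5, 10, 15 and 30 min were quenched in ACN. Product was read by LC-UV at 265 nm; rate came from regression over time, three incubations.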

[2] = target: T2, UDP-glucuronosyltransferase 1A3 (Homo sapiens, UniProt P35503); assay: Drug metabolism assessed as human UGT1A3-mediated N'-glucuronide-triclocarban formation expressed in baculovirus infected insect sf9 cells incubated for 5 mins prior to UDPGA addition measured after 5 to 30 mins by LC-UV analysis; type: ADME; method in brief: as §1
T2 sequence (P35503 whole entry): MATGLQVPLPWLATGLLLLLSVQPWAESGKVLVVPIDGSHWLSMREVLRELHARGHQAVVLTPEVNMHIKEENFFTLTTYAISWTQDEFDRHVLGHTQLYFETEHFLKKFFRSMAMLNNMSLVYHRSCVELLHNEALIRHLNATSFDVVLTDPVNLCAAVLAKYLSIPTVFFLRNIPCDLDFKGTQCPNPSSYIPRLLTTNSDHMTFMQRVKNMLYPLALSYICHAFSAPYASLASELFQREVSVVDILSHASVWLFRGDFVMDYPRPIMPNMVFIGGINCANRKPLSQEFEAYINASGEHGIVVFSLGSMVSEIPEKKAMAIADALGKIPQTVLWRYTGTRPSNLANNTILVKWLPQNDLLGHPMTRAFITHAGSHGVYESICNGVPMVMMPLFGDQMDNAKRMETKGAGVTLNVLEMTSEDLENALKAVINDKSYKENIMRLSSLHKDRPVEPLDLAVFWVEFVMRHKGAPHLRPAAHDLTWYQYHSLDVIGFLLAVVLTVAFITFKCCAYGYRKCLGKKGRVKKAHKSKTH

[3] = Drug metabolism in B6C3F1 mouse liver microsomes assessed as N-glucuronide-triclocarban formation incubated for 5 mins prior to UDPGA addition measured after 30 mins by LC-UV-ESI-MS/MS analysis; type: ADME; conditions: 0.5 h
Method in brief: (§2)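 TCC was incubated at 10 µM (2% DMSO) in 100 mM phosphate pH 7.4 with alamethicin-treated microsomes or Supersomes, 10 mM MgCl2 and 10 mM saccharolactone. After 5 min pre-incubation at 37 °C, UDPGA was added to start the reaction. Protein was raised up to 2 mg/mL. Samples were quenched in ACN with 1 µM DCC internal standard, centrifuged, and N-glucuronides detected by LC-ESI-MS/MS in SRM mode.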

[4] = target: T3, UDP-glucuronosyltransferase 2B17 (Homo sapiens, UniProt O75795); assay: Drug metabolism assessed as human UGT2B17-mediated N-glucuronide-triclocarban formation expressed in baculovirus infected insect sf9 cells incubated for 5 mins prior to UDPGA addition measured after 5 to 30 mins by LC-UV analysis; type: ADME; method in brief: as §1
T3 sequence (O75795 whole entry): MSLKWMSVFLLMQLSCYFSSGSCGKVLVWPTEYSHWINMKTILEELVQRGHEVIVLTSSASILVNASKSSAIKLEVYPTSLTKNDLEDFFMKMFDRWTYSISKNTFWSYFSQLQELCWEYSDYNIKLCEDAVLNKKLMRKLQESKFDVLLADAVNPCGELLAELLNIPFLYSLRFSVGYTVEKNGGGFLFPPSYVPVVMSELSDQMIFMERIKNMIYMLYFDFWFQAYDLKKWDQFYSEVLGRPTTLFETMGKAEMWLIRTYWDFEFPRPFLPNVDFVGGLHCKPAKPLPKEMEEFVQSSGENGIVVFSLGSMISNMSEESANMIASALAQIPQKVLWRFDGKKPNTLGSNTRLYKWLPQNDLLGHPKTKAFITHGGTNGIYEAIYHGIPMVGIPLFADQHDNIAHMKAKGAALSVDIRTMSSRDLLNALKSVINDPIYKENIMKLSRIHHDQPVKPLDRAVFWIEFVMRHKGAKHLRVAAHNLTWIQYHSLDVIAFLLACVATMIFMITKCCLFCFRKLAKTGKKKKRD

[5] = Drug metabolism in cynomolgus monkey liver microsomes assessed as N-glucuronide-triclocarban formation incubated for 5 mins prior to UDPGA addition measured after 30 mins by LC-UV-ESI-MS/MS analysis; type: ADME, Macaca fascicularis; conditions: 0.5 h; method in brief: as §2

Row | CLH (Liver microsome) [mL/min/mg] | SMILES | Drug metabolism [1] | Drug metabolism [2] | Drug metabolism [3] | Drug metabolism [4] | Drug metabolism [5]
1 | 2.86 | O=C(Nc1ccc(Cl)c(Cl)c1)Nc1ccc(Cl)cc1O |  |  |  |  | 
2 |  | O=C(Nc1ccc(Cl)cc1)Nc1ccc(Cl)c(Cl)c1 [TRICLOCARBAN] | metabolite_not_detected | metabolite_not_detected | metabolite_detected | metabolite_not_detected | metabolite_detected
